Results as given in ChEMBL document CHEMBL4689842, “EUbOPEN Chemogenomics Library wave 1” (2021).
“And” between values parts separate entries of the source, which are not always exact repeats. Equal values may be shown once.

Tested on: Fibroblast
Assay: Multiplex assay against human fibroblast
Assay type: toxicity, cell-based
In short: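 Values for tubulin, mitochondrial-mass and membrane-permeability phenotypes are per cents of cells with healthy nuclei. These cells were identified by CellPathfinder machine-learning gating of live cells that had been stained at seeding with Hoechst33342, BioTracker Green Microtubule Cytoskeleton Dye, MitoTracker Red and Annexin V Alexa Fluor 680 and imaged on a CQ1 microscope at 37°C and 5% CO2 after compound addition. The gating first set Hoechst high-intensity objects apart from normal cells, then split normal cells into healthy, pyknosed or fragmented nuclei, and pyknosed cells into mitotic or apoptotic.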

[1] = 12 h, 1 µM, compound concentration 1 uM, replicate 1
[2] = 12 h, 1 µM, compound concentration 1 uM, replicate 2
[3] = 12 h, 10 µM, compound concentration 10 uM, replicate 1
[4] = 12 h, 10 µM, compound concentration 10 uM, replicate 2
[5] = 24 h, 1 µM, compound concentration 1 uM, replicate 1
[6] = 24 h, 1 µM, compound concentration 1 uM, replicate 2
[7] = 24 h, 10 µM, compound concentration 10 uM, replicate 1
[8] = 24 h, 10 µM, compound concentration 10 uM, replicate 2
[9] = 48 h, 10 µM, compound concentration 10 uM, replicate 1
[10] = 48 h, 10 µM, compound concentration 10 uM, replicate 2

## COc1cc(N2CCC(N(C)C)CC2)ccc1Nc1ncc(Cl)c(Nc2ccccc2P(C)(C)=O)n1
[1]
  Population Apoptotic (%): 64%
  Population Fragmented Nuclei (%): 26%
  Population Healthy Nuclei (%): 56%
  Population Hoechst High Intensity Objects (%): 14%
  Population Membrane Permeable-Phenotype (%): 8%
  Population Mitochondria Different-Phenotype (%): 6%
  Population Mitotic Cells (%): 35%
  Population Normal (%): 85%
  Population Pyknosed Nuclei (%): 16%
  Population Tubulin-Different-Phenotype (%): 6%
  Total Cell Count: 202
[2]
  Population Apoptotic (%): 42%
  Population Fragmented Nuclei (%): 52%
  Population Healthy Nuclei (%): 31%
  Population Hoechst High Intensity Objects (%): 24%
  Population Membrane Permeable-Phenotype (%): 14%
  Population Mitochondria Different-Phenotype (%): 7%
  Population Mitotic Cells (%): 57%
  Population Normal (%): 75%
  Population Pyknosed Nuclei (%): 15%
  Population Tubulin-Different-Phenotype (%): 21%
  Total Cell Count: 58
[3]
  Population Apoptotic (%): 73% and 69%
  Population Fragmented Nuclei (%): 27% and 24%
  Population Healthy Nuclei (%): 45% and 57%
  Population Hoechst High Intensity Objects (%): 13%
  Population Mitochondria Different-Phenotype (%): 7% and 6%
  Population Mitotic Cells (%): 26% and 30%
  Population Normal (%): 86%
  Population Pyknosed Nuclei (%): 27% and 17%
  Total Cell Count: 98 and 215
[4]
  Population Apoptotic (%): 37% and 88%
  Population Fragmented Nuclei (%): 45% and 26%
  Population Healthy Nuclei (%): 32%
  Population Hoechst High Intensity Objects (%): 39% and 16%
  Population Membrane Permeable-Phenotype (%): 8% and 15%
  Population Normal (%): 60% and 83%
  Population Pyknosed Nuclei (%): 21% and 40%
  Population Tubulin-Different-Phenotype (%): 41% and 90%
  Total Cell Count: 61 and 73
[5]
  Population Apoptotic (%): 96%
  Population Fragmented Nuclei (%): 18%
  Population Healthy Nuclei (%): 65%
  Population Hoechst High Intensity Objects (%): 14%
  Population Membrane Permeable-Phenotype (%): 6%
  Population Mitotic Cells (%): 3%
  Population Normal (%): 85%
  Population Pyknosed Nuclei (%): 16%
  Population Tubulin-Different-Phenotype (%): 4%
  Total Cell Count: 204
[6]
  Population Apoptotic (%): 57%
  Population Fragmented Nuclei (%): 43%
  Population Healthy Nuclei (%): 38%
  Population Hoechst High Intensity Objects (%): 32%
  Population Membrane Permeable-Phenotype (%): 0%
  Population Mitochondria Different-Phenotype (%): 6%
  Population Mitotic Cells (%): 42%
  Population Normal (%): 67%
  Population Pyknosed Nuclei (%): 17%
  Population Tubulin-Different-Phenotype (%): 13%
  Total Cell Count: 58
[7]
  Population Apoptotic (%): 68% and 88%
  Population Fragmented Nuclei (%): 29% and 31%
  Population Healthy Nuclei (%): 50% and 54%
  Population Hoechst High Intensity Objects (%): 13%
  Population Mitochondria Different-Phenotype (%): 14% and 9%
  Population Mitotic Cells (%): 31% and 11%
  Population Normal (%): 86%
  Population Pyknosed Nuclei (%): 19% and 14%
  Total Cell Count: 94 and 210
[8]
  Population Apoptotic (%): 66% and 92%
  Population Fragmented Nuclei (%): 47% and 26%
  Population Healthy Nuclei (%): 35% and 15%
  Population Hoechst High Intensity Objects (%): 39% and 38%
  Population Normal (%): 60% and 61%
  Population Tubulin-Different-Phenotype (%): 41% and 100%
  Total Cell Count: 56 and 75
[9]
  Population Apoptotic (%): 87%
  Population Fragmented Nuclei (%): 47%
  Population Healthy Nuclei (%): 41%
  Population Hoechst High Intensity Objects (%): 22%
  Population Membrane Permeable-Phenotype (%): 20%
  Population Mitochondria Different-Phenotype (%): 23%
  Population Mitotic Cells (%): 12%
  Population Normal (%): 77%
  Population Pyknosed Nuclei (%): 10%
  Population Tubulin-Different-Phenotype (%): 70%
  Total Cell Count: 94
[10]
  Population Apoptotic (%): 66%
  Population Fragmented Nuclei (%): 34%
  Population Healthy Nuclei (%): 61%
  Population Hoechst High Intensity Objects (%): 16%
  Population Membrane Permeable-Phenotype (%): 22%
  Population Mitochondria Different-Phenotype (%): 9%
  Population Mitotic Cells (%): 33%
  Population Normal (%): 83%
  Population Pyknosed Nuclei (%): 4%
  Population Tubulin-Different-Phenotype (%): 56%
  Total Cell Count: 86
